Measured values: ChEMBL document CHEMBL1153564 (Antimicrob Agents Chemother, 2008)
Values after ≈ are worked out from the molar mass of the structure shown. Active and inactive are the calls of the source. The calls are words filed in the database; no cut-off is given here. Starred links: 1 amine or outer side, 2 acyl side, 3 side chain; linkers in the order of their positions; H or OH if unused. Positions of bridges follow the written chain, without caps; N, C: chain ends. Non-standard residues stand in square brackets, D forms with d. Residues, ends and D or L forms follow the SMILES beside them. *: point of attachment. pTerphenylCO(4''-OnC5H11) = CCCCCOc1ccc(-c2ccc(-c3ccc(C(=O)*)cc3)cc2)cc1; Orn(4R-OH,5R-OH) = O=C([C@H](C[C@@H](O)[C@@H](O)N[*:3])N[*:1])[*:2]; hTyr(3S-OH,4S-OH) = N[C@H](C(=O)O)[C@H](O)[C@@H](O)c1ccc(O)cc1; Pro(3S-OH,4S-Me) = C[C@H]1CN[C@H](C(=O)O)[C@H]1O; Hyp = O=C(O)[C@@H]1C[C@@H](O)CN1

Assays:
Candida albicans [1] = assay: Antifungal activity against Candida albicans K-1 infected in neutropenic ICR/Swiss mouse candidiasis model assessed as suppression of fungal regrowth at 20 mg/kg, ip administered 2 hrs postinfection as single dose by time-kill assay; type: functional, organism-based; set-up: dose 20 mg/kg
Procedure, shortened: (§1)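 Single ip dose (20, 5 or 1.25 mg/kg) given 2 h after iv infection of neutropenic mice with K-1. Three treated and three control mice were sampled at intervals over 96 h for kidney CFU. PAFE is the time for treated burden to rise 1 log10 after serum levels fall below MIC, minus the same time in controls. Free drug was taken as 1%.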

Nakaseomyces glabratus [2] = assay: Antifungal activity against Candida glabrata 34341 assessed as partial growth inhibition after 24 hrs by CLSI end point method; type: functional; conditions: Nakaseomyces glabratus, 34341, 24 h
Procedure, shortened: (§2)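 Two end points were read against the drug-free control well: partial growth inhibition (the CLSI end point) and complete inhibition. Run in duplicate on four separate occasions; the value is the mean. Drug stock was made in DMSO and diluted in 0.9% NaCl.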

Candida albicans [3] = assay: Antifungal activity against Candida albicans 580 infected in neutropenic ICR/Swiss mouse candidiasis model assessed as fungal count per kidney administered 2 hrs postinfection measured up to 48 hrs; type: functional
Procedure, shortened: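 Untreated neutropenic mice infected via the tail vein (inoculum about 6.1 log10 CFU/ml, 0.1 ml). Growth is the rise in kidney CFU over 48 h. Kidneys were homogenised, serially diluted 1:10 and plated on SDA for 24 h at 35°C. Mean of three mice.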

Nakaseomyces glabratus [4] = assay: Antifungal activity against Candida glabrata 5592 assessed as complete growth inhibition after 24 hrs by CLSI end point method; type: functional; conditions: Nakaseomyces glabratus, 5592, 24 h; procedure, shortened: as §2
Nakaseomyces glabratus [5] = assay: Antifungal activity against Candida glabrata 33609 infected in neutropenic ICR/Swiss mouse candidiasis model assessed as dose required to maintain […] of 1.83 +/- 0.54 log10CFU per kidney administered intraperitoneally every 24 hrs up to 4 days measured per 24 hrs; type: functional
Nakaseomyces glabratus [6] = assay: Antifungal activity against Candida glabrata 33609 assessed as partial growth inhibition after 24 hrs by CLSI end point method; type: functional; conditions: Nakaseomyces glabratus, 33609, 24 h
Procedure, shortened: (§3)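 CLSI M27-A2 broth dilution. Two end points read against the drug-free control well: partial inhibition (CLSI end point) and complete inhibition. Run in duplicate on four separate occasions; value is the mean. Drug stock in DMSO, diluted in 0.9% NaCl.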

Nakaseomyces glabratus [7] = assay: Antifungal activity against Candida glabrata 5592 assessed as partial growth inhibition after 24 hrs by CLSI end point method; type: functional; conditions: Nakaseomyces glabratus, 5592, 24 h; procedure, shortened: as §2
Nakaseomyces glabratus [8] = assay: Antifungal activity against Candida glabrata 5376 infected in neutropenic ICR/Swiss mouse candidiasis model assessed as […] burden per kidney administered intraperitoneally every 16 hrs up to 4 days measured per 96 hrs; type: functional; conditions: Nakaseomyces glabratus, 5376, Kidney, ip
Procedure, shortened: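 Neutropenic ICR/Swiss mice infected i.v. with the strain; therapy began 2 h later. Total doses of 1.25–320 mg/kg/96 h were given i.p. as 1, 2, 4 or 6 doses (q96h, q48h, q24h, q16h), three mice per regimen. Kidney CFU were counted after 4 days. Effect is the change from untreated controls at the end of therapy.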

Nakaseomyces glabratus [9] = assay: Antifungal activity against Candida glabrata 33616 assessed as complete growth inhibition after 24 hrs by CLSI end point method; type: functional; conditions: Nakaseomyces glabratus, 33616, 24 h; procedure, shortened: as §2
Candida albicans [10] = assay: Antifungal activity against Candida albicans 98-17 assessed as partial growth inhibition after 24 hrs by CLSI end point method; type: functional; conditions: 98-17, 24 h; procedure, shortened: as §3
Nakaseomyces glabratus [11] = assay: Antifungal activity against Candida glabrata 5376 infected in neutropenic ICR/Swiss mouse candidiasis model assessed as prolongation of fungal growth suppression at 1.25 mg/kg, ip administered 2 hrs postinfection as single dose by time-kill assay; type: functional; conditions: route intraperitoneal
Procedure, shortened: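 Single ip dose of 1.25, 5 or 20 mg/kg given 2 h after iv infection of neutropenic mice. Groups of 3 treated and 3 control mice sampled at 1–24 h intervals over 96 h. Kidney homogenates plated on SDA, 24 h at 35°C. PAFE = time for treated burden to rise 1 log10 CFU/kidney after serum level fell below MIC, minus the same time in controls.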

Candida albicans [12] = assay: Antifungal activity against Candida albicans K-1 infected in neutropenic ICR/Swiss mouse candidiasis model assessed as reduction of […] in kidney at 1.25 mg/kg, ip administered 2 hrs postinfection as single dose measured after 96 hrs post dosing by time-kill assay; type: functional, organism-based; set-up: dose 1.25 mg/kg
Procedure, shortened: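 Neutropenic mice given a single ip dose (1.25, 5 or 20 mg/kg) 2 h after tail-vein infection. Kidneys from 3 mice per time point collected nine times over 96 h. Homogenates serially diluted 1:10 and plated on SDA, 24 h at 35°C. Detection limit 100 CFU/ml.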

Nakaseomyces glabratus [13] = assay: Antifungal activity against Candida glabrata 5376 infected in neutropenic ICR/Swiss mouse candidiasis model assessed as prolongation of fungal growth suppression at 20 mg/kg, ip administered 2 hrs postinfection as single dose by time-kill assay; type: functional; conditions: route intraperitoneal
Procedure, shortened: (§4)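 Neutropenic mice were infected i.v. and 2 h later given a single i.p. dose (1.25, 5 or 20 mg/kg). Groups of three treated and three control mice were killed at intervals over 96 h, and kidney CFU were counted on SDA (limit 100 CFU/ml). The post-antifungal effect is t − c: the time for a 1 log10 CFU/kidney increase once serum levels fall below the MIC in treated mice, minus the same time in controls.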

Candida albicans [14] = assay: Antifungal activity against Candida albicans after 24 hrs by broth microdilution method; type: functional
Candida albicans [15] = assay: Antifungal activity against Candida albicans K-1 infected in neutropenic ICR/Swiss mouse candidiasis model assessed as reduction of […] in kidney at 20 mg/kg, ip administered 2 hrs postinfection as single dose measured after 96 hrs post dosing by time-kill assay; type: functional, organism-based; set-up: dose 20 mg/kg; procedure, shortened: as §1
Nakaseomyces glabratus [16] = assay: Antifungal activity against Candida glabrata 5376 assessed as partial growth inhibition after 24 hrs by CLSI end point method; type: functional; conditions: Nakaseomyces glabratus, 5376, 24 h; procedure, shortened: as §2
Nakaseomyces glabratus [17] = assay: Antifungal activity against Candida glabrata 5376 infected in neutropenic ICR/Swiss mouse candidiasis model assessed as reduction of […] in kidney at 5 mg/kg, ip administered 2 hrs postinfection as single dose measured within 1 to 4 hrs post dosing by time-kill assay; type: functional, organism-based; set-up: dose 5 mg/kg; procedure, shortened: as §4
Nakaseomyces glabratus [18] = assay: Antifungal activity against Candida glabrata 513 infected in neutropenic ICR/Swiss mouse candidiasis model assessed as fungal count per kidney administered 2 hrs postinfection measured up to 48 hrs; type: functional
Procedure, shortened: (§5)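 Female ICR/Swiss mice (23–27 g) made neutropenic with cyclophosphamide s.c. (150 mg/kg day −4, 100 mg/kg day −1, 100 mg/kg day +2). Infected by tail vein with 0.1 ml inoculum (~6.1 log10 CFU/ml). Kidneys of untreated mice were homogenised and plated on SDA for 24 h at 35°C. Growth over 48 h is given as log10 CFU/kidney.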

Nakaseomyces glabratus [19] = assay: Antifungal activity against Candida glabrata 33616 infected in neutropenic ICR/Swiss mouse candidiasis model assessed as fungal count per kidney administered 2 hrs postinfection measured up to 48 hrs; type: functional; procedure, shortened: as §5
Nakaseomyces glabratus [20] = assay: Antifungal activity against Candida glabrata 570 infected in neutropenic ICR/Swiss mouse candidiasis model assessed as dose required to maintain […] of 1.83 +/- 0.54 log10CFU per kidney administered intraperitoneally every 24 hrs up to 4 days measured per 24 hrs; type: functional
Nakaseomyces glabratus [21] = assay: Antifungal activity against Candida glabrata 5376 infected in neutropenic ICR/Swiss mouse candidiasis model assessed as suppression of fungal regrowth at 5 mg/kg, ip administered 2 hrs postinfection as single dose by time-kill assay; type: functional, organism-based; set-up: dose 5 mg/kg; procedure, shortened: as §4

## CCCCCOc1ccc(-c2ccc(-c3ccc(C(=O)N[C@H]4C[C@@H](O)[C@@H](O)NC(=O)[C@@H]5[C@@H](O)[C@@H](C)CN5C(=O)[C@H]([C@@H](C)O)NC(=O)[C@H]([C@H](O)[C@@H](O)c5ccc(O)cc5)NC(=O)[C@@H]5C[C@@H](O)CN5C(=O)[C@H]([C@@H](C)O)NC4=O)cc3)cc2)cc1 [ANIDULAFUNGIN] ({pTerphenylCO(4''-OnC5H11)}-[Orn(4R-OH,5R-OH)]T[Hyp][hTyr(3S-OH,4S-OH)]T[Pro(3S-OH,4S-Me)]; lactam 1-C)
Candida albicans [1]
  Activity: Active
Nakaseomyces glabratus [2]
  MIC: 0.12 µg/mL (≈ 0.105 µM)
Candida albicans [3]
  log10cfu: 3.4
Nakaseomyces glabratus [4]
  MIC: 0.12 µg/mL (≈ 0.105 µM)
Nakaseomyces glabratus [5]
  Activity: 2 mg/kg
Nakaseomyces glabratus [6]
  MIC: 0.03 µg/mL (≈ 0.0263 µM)
Nakaseomyces glabratus [7]
  MIC: 0.06 µg/mL (≈ 0.0526 µM)
Nakaseomyces glabratus [8]
  ED50: 26.3 mg/kg
Nakaseomyces glabratus [9]
  MIC: 2 µg/mL (≈ 1.75 µM)
Candida albicans [10]
  MIC: 0.03 µg/mL (≈ 0.0263 µM)
Nakaseomyces glabratus [11]
  Activity: 19 h
Candida albicans [12]
  Activity: Active
Nakaseomyces glabratus [13]
  Activity: 67 h
Candida albicans [14]
  MIC90: 0.06 µg/mL (≈ 0.0526 µM)
Candida albicans [15]
  Activity: Active
Nakaseomyces glabratus [16]
  MIC: 0.03 µg/mL (≈ 0.0263 µM)
Nakaseomyces glabratus [17]
  Activity: Active
Nakaseomyces glabratus [18]
  log10cfu: 2.43
Nakaseomyces glabratus [19]
  log10cfu: 1.81
Nakaseomyces glabratus [20]
  Activity: 1.97 mg/kg
Nakaseomyces glabratus [21]
  Activity: Active
